Source: PubChem
MrgX1 agonist: agonists of human MrgX1 receptor; Q96LB2; MrgX1-HEK293 cells, Fluo-4 calcium fluorescence, agonist mode; active compounds read high; B-score at 10 µM; 310,000 compounds, 0.44% hits;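 active = calcium response B-score plate-corrected fluorescence ratio at least 3 library SD, with starting fluorescence B-score inside 5 SD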
Target sequence (Q96LB2 whole entry, looked up): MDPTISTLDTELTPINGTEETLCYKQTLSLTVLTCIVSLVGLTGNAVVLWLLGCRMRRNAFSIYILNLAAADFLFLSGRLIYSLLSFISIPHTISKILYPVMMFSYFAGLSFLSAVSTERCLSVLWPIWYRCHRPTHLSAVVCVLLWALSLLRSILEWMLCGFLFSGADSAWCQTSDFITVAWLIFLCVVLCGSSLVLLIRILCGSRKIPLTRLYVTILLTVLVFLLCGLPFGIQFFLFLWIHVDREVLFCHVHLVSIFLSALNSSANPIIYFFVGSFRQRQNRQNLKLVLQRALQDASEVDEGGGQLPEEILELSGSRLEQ
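Material: MrgX1-expressing HEK293 cells; input: 15,000 cells per well; doses: test compound given as first of three sequential additions; schedule: overnight plating before 1 h dye loading; technique: Fluo-4 NW calcium-flux fluorescence, kinetic read; evaluation: baseline-normalised fluorescence change ratio, B-scored; control set: plate-wise positive and negative controls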
RGS4 act: potentiators or activators of RGS4; HEK293 M3R/inducible RGS4, carbachol calcium flux Fluo4; active compounds read low; B-score at 10 µM; 310,000 compounds, 0.92% hits;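 active = B-score of the integrated calcium signal more than 4 SD below the library mean, with starting fluorescence not abnormally high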;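 also: negative B-score means reduced calcium response which marks RGS4 activation or potentiation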
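Assay system: Inducible-RGS4 HEK293 cells carrying M3 receptor | Schedule: Compound preincubation 20 min at room temperature before agonist | Signal: Kinetic calcium fluorescence imaging with Fluo4-AM dye, 2 µM | Read-out basis: B score from integrated fluorescence ratio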
RGS4 inh: human RGS4 inhibition; 310,000 compounds, 0.45% hits; P49798; AID 463165; HEK293 M3R/RGS4 inducible, Fluo-4 calcium flux; active compounds read high; triggered by carbachol at its EC20; B-score at 10 µM;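 active = B-score, a plate-corrected calcium signal, over three deviations above library mean, with baseline fluorescence within five deviations of library mean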;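 also: RGS4 expression induced by doxycycline in cells with stable M3 receptor; B-score is computed from the integrated fluorescence ratio over baseline after carbachol; higher B-score means a larger calcium signal and so more RGS4 inhibition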
Target sequence (P49798 whole entry, looked up): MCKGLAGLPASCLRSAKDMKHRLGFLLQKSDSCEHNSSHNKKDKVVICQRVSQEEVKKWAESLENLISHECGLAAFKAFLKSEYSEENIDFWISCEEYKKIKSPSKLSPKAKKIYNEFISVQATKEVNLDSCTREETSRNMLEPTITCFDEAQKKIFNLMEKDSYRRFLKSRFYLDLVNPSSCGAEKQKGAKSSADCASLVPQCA
MrgX1 antagonist: blocks BAM8-22 activation of human MrgX1 receptor | B-score at 10 µM | Q96LB2 | AID 588676 | MRGX1-HEK293 calcium flux, Fluo-4, BAM8-22 antagonism; active compounds read low | 310,000 compounds, 1.3% hits;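 active = calcium-response B-score plate-corrected more than 3 library SD below zero, starting fluorescence within 5 deviations, no agonist response on first addition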;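 also: peak minus trough fluorescence over baseline after final BAM8-22 challenge near maximal dose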
MrgX1 PAM: allosterically activates human MrgX1 receptor signaling; AID 588675; 310,000 compounds, 0.63% hits; MrgX1-HEK293, Fluo-4 calcium flux, FDSS; active compounds read high; Q96LB2; B-score at 10 µM;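 active = plate-corrected calcium response at least 3 library SD above typical, normal starting fluorescence, not activating the receptor alone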;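 also: compound read alongside a low EC10 to EC30 dose of BAM8-22 agonist; peak minus trough fluorescence over baseline measured at the second addition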
MrgX1 ant reconf: confirmation of human MrgX1 receptor antagonists. 2,300 compounds, 19% hits. MrgX1-HEK293, BAM8-22 calcium flux, Fluo-4; active compounds read low. AID 602420. shares compounds with MrgX1 antagonist. remaining BAM8-22 calcium response % of control (active compounds read low), % at 10 µM;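 active = remaining agonist calcium response no higher than 100% minus 3 SD of agonist-only control wells, with starting fluorescence near control levels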;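 also: agonist BAM8-22 given at a near maximal EC90 to ECmax level; peak minus minimum fluorescence divided by baseline after agonist addition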
HEK293 Ca flux: MrgX1 antagonist counter-screen hit in parental HEK293 cells; fluorescence ratio F(max-min)/F0 at 10 µM; AID 624111; 4,000 compounds, 2% hits; Fluo-4 calcium fluorescence, FDSS; shares compounds with MrgX1 antagonist;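 active = duplicate-averaged calcium fluorescence ratio at least three times the standard deviation of buffer wells, a nonspecific response in parental cells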
HEK293 Ca counter: counter-screen for MrgX1 allosteric activators: effect in parental HEK293 cells. shares compounds with MrgX1 antagonist. parental HEK293 calcium flux, Fluo-4 fluorescence ratio; active compounds read high. fluorescence ratio F(max-min)/F0 at 10 µM. 4,000 compounds, 0.4% hits. AID 624114;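 active = calcium fluorescence ratio, averaged over duplicates, at least 3 SD of the buffer-well ratio, meaning a nonspecific response in receptor-free cells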;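 also: untransfected parental HEK293 lacking MrgX1 used as counterscreen for MrgX1 allosteric activators; fluorescence change taken during the second addition on a kinetic imager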
HEK293 Ca cntr2: counter-screen for MrgX1 activators: effect in parental HEK293 cells. Fluo-4 calcium fluorescence (FDSS); active compounds read high. AID 624115. shares compounds with MrgX1 antagonist. 4,000 compounds, 8.7% hits. fluorescence ratio F(max-min)/F0 at 10 µM;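 active = calcium fluorescence ratio at least three times the spread of buffer wells, meaning a non-specific response in parental cells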
Active calls of the source: *; i = inactive; nt = no result given. An excerpt weighted towards active compounds, which were near 3.5% of everything screened.

SMILES | MrgX1 agonist | RGS4 act | RGS4 inh | MrgX1 antagonist | MrgX1 PAM | MrgX1 ant reconf | HEK293 Ca flux | HEK293 Ca counter | HEK293 Ca cntr2
COc1ccc2nc(NC(=O)C(NS(=O)(=O)c3cccs3)C(C)C)sc2c1 (stereo not given) | i | i | i | i | i | nt | nt | nt | nt
O=C(NCCc1cccnc1)C1CCC(=O)N(Cc2ccc(Cl)cc2)C1 (stereo not given) | nt | i | i | nt | nt | nt | nt | nt | nt
NC(=S)c1cc2ccc(O)cc2oc1=O | nt | i | i | nt | nt | nt | nt | nt | nt
COC(=O)c1c(N)sc(C(C)=O)c1C | i | i | i | -8.4* | i | i | i | i | i
CCCC1=NN2C(=N)/C(=C\c3cc(C)n(Cc4ccccc4)c3C)C(=O)N=C2S1 | i | i | i | i | i | nt | nt | nt | nt
CCOC(=O)c1ccc(NC(=O)CN2CCN(C(=O)C3CCCO3)CC2)cc1 (stereo not given) | i | i | i | -6.3* | i | i | i | i | i
Cn1cc(CC(=O)Nc2cccc(C#N)c2)c2ccccc21 | i | i | i | -4.6* | i | i | i | i | i
C=C(C)CSc1nc2c(c(=O)[nH]c(=O)n2C)n1Cc1ccccc1 | i | i | i | -4.8* | i | 83%* | i | i | i
N#C/C(=C\c1ccc(O)cc1)C(=O)N1CCCC1 | i | i | i | i | i | nt | nt | nt | nt
CN(CC(=O)Nc1ccc(F)c(F)c1)S(=O)(=O)c1cccc2nsnc12 | i | i | i | -10* | i | i | i | i | i
COC(=O)c1sc(NC(=O)CSc2nc3cccnc3n2C)nc1C | i | i | i | i | i | nt | nt | nt | nt
Cc1nc(NC(=O)c2ccccc2)sc1C1(C)CC(c2c(Cl)cccc2Cl)=NO1 (stereo not given) | nt | i | i | nt | nt | nt | nt | nt | nt
COc1ccc(Cc2nc3ccc(C(=O)NCC(C)(C)OC)cc3o2)cc1 | i | i | i | -6.3* | i | i | i | i | i
COc1cccc(C(=O)Nc2cccnc2)c1 | i | i | i | -5* | i | i | i | i | i
Cc1nn(CC(=O)NCc2ccccc2)c(C)c1[N+](=O)[O-] | i | i | i | i | i | nt | nt | nt | nt
CN(C)c1ccc(C2N(c3ccc(Cl)cc3)C(=O)C3CCCN32)cc1 (stereo not given) | i | i | i | -6* | i | i | i | i | i
CN(C)S(=O)(=O)N(CC(=O)Nc1ccc(F)c(F)c1)c1ccccc1 | i | i | i | -6.1* | i | i | i | i | i
CCOC(=O)c1[nH]c(=O)[nH]c1COC(=O)c1cc2ccccc2o1 | i | i | i | i | i | nt | nt | nt | nt
COC(=O)c1c(NC(=O)c2ccco2)sc(C)c1C | i | i | i | -7.7* | i | 81%* | i | i | i
CSc1cccc(NC(=S)N(CCC(C)C)C2CCN(C(C)C)CC2)c1 | i | i | i | -6.3* | i | i | i | i | i
Cc1ccc(/C=C/c2onc(C)c2S(=O)(=O)N2CCC(C(=O)NC(C)(C)C)CC2)cc1 | i | i | i | i | i | nt | nt | nt | nt
COc1cc2ccccc2cc1C(=O)Nc1nccs1 | i | i | i | -4.6* | i | i | i | i | i
CCCCCCCCCCOC(=O)Cn1c(COc2ccccc2OC)[n+](C)c2ccccc21 | i | -8.4* | i | -11* | i | 59%* | i | i | i
Cc1ccc(C(CNS(=O)(=O)c2ccc(Cl)cc2)N2CCN(C)CC2)cc1 (stereo not given) | i | i | i | -5* | i | 78%* | i | i | i
O=C(Nc1cccc(NC(=O)c2cncc(Br)c2)c1)c1cncc(Br)c1 | i | i | i | i | i | nt | nt | nt | nt
SMILES | MrgX1 agonist | RGS4 act | RGS4 inh | MrgX1 antagonist | MrgX1 PAM | MrgX1 ant reconf | HEK293 Ca flux | HEK293 Ca counter | HEK293 Ca cntr2
COc1ccc(C)cc1N(CC(=O)Nc1ccc(S(=O)(=O)N2CCOCC2)cc1)S(C)(=O)=O | i | i | i | -5.2* | i | i | i | i | i
CC(Oc1ccc(-c2ccccc2)c(F)c1)c1ccn(S(=O)(=O)c2ccc(F)cc2)n1 (stereo not given) | i | i | i | i | i | nt | nt | nt | nt
Cc1cccc(N2CCN(C(=O)c3ccc(N4CCCC4=O)cc3)CC2C)c1 (stereo not given) | i | i | i | -4.9* | i | i | i | i | i
CC(C)(C)c1ccc(Oc2ncccc2NC(=O)c2cccs2)cc1 | i | i | i | i | i | nt | nt | nt | nt
CCOC(=O)C1=C(CN2CCN(C(=O)c3ccco3)CC2)NC(=O)NC1c1ccc(Cl)cc1 (stereo not given) | i | i | i | i | i | nt | nt | nt | nt
O=C(Nc1ccc(Cl)cc1)c1cc2c(cc1O)[nH]c1ccccc12 | i | i | i | -4.9* | i | 54%* | i | i | i
CC1=C[C@H](C)[C@H](c2c(F)cccc2Cl)CC1=O | i | i | i | i | i | nt | nt | nt | nt
Nc1cccn2c(-c3ccc(Cl)cc3)cnc12 | i | i | i | i | i | nt | nt | nt | nt
O=C(O)CCNc1ccc(NCCC(=O)O)c2c1C(=O)c1ccccc1C2=O | i | i | i | -4.7* | i | i | i | i | i
Cc1cc(C)nc(N2CCN(c3ccc(F)cc3)CC2)n1 | i | i | i | i | i | nt | nt | nt | nt
CC(Sc1nccn1C)C(=O)Nc1ccccc1 (stereo not given) | i | i | i | i | i | nt | nt | nt | nt
COc1ccccc1N(CC(=O)N1CCCCCC1)S(=O)(=O)c1ccc(C)cc1 | i | i | i | i | i | nt | nt | nt | nt
COc1cc(NC(=O)c2nccnc2C(=O)O)cc(OC)c1 | i | i | i | -6* | i | i | i | i | i
